# Assay results as given in ChEMBL document CHEMBL4732237, “Discovery of 4-alkoxy-2-aryl-6,7-dimethoxyquinolines as a new class of topoisomerase I inhibitors endowed with potent in vitro anticancer activity” (2021).
# System: NCI-H322M
# Assay: Growth inhibition of human NCI-H322M cells at 10 uM incubated for 48 hrs by sulforhodamine B assay relative to control
# Format: functional
# Details: read-out: GI
# Outline: (§1)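 NCI one-dose screen. Cells grown in RPMI 1640 with 5% FBS and 2 mM L-glutamine, plated and incubated 24 h at 37 °C, 5% CO2. DMSO-dissolved drug added, then 48 h further incubation. Adherent cells fixed with cold TCA, suspension cells fixed after settling. Stained with 0.4% SRB, absorbance read at 515 nm. Reported as percent growth relative to no-drug control and time-zero cell number.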
row,Compound,inhibition of growth at 10 µM [%]
1,COc1cc2nc(-c3ccc(Cl)cc3)cc(OCCCN3CCCC3)c2cc1OC,62

# System: SK-MEL-28
# Assay: Growth inhibition of human SK-MEL-28 cells at 10 uM incubated for 48 hrs by sulforhodamine B assay relative to control
# Format: functional
# Details: read-out: GI
# Outline: as §1
row,Compound,inhibition of growth at 10 µM [%]
1,COc1cc2nc(-c3ccc(Cl)cc3)cc(OCCCN3CCCC3)c2cc1OC,62

# System: NCI-H522
# Assay: Growth inhibition of human NCI-H522 cells at 10 uM incubated for 48 hrs by sulforhodamine B assay relative to control
# Format: functional
# Details: read-out: GI
# Outline: as §1
row,Compound,inhibition of growth at 10 µM [%]
1,COc1cc2nc(-c3ccc(Cl)cc3)cc(OCCCN3CCCC3)c2cc1OC,62

# System: OVCAR-4
# Assay: Growth inhibition of human OVCAR-4 cells at 10 uM incubated for 48 hrs by sulforhodamine B assay relative to control
# Format: functional
# Details: read-out: GI
# Outline: as §1
row,Compound,inhibition of growth at 10 µM [%]
1,COc1cc2nc(-c3ccc(Cl)cc3)cc(OCCCN3CCCC3)c2cc1OC,62

# System: TK-10
# Assay: Growth inhibition of human TK-10 cells at 10 uM incubated for 48 hrs by sulforhodamine B assay relative to control
# Format: functional
# Details: read-out: GI
# Outline: (§2)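 NCI one-dose screen across a 59-line panel. Cells were grown in RPMI 1640 with 5% FBS and 2 mM L-glutamine, plated and pre-incubated 24 h, then exposed to drug for 48 h at 37 °C, 5% CO2. Adherent cells were fixed with cold TCA (10% final), stained with 0.4% SRB in 1% acetic acid and read at 515 nm. Result is percent growth relative to no-drug control and time-zero cell count.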
row,Compound,inhibition of growth at 10 µM [%]
1,COc1cc2nc(-c3ccc(Cl)cc3)cc(OCCCN3CCCC3)c2cc1OC,62

# System: Malme-3M
# Assay: Growth inhibition of human Malme-3M cells at 10 uM incubated for 48 hrs by sulforhodamine B assay relative to control
# Format: functional
# Details: read-out: GI
# Outline: as §1
row,Compound,inhibition of growth at 10 µM [%]
1,COc1cc2nc(-c3ccc(Cl)cc3)cc(OCCCN3CCCC3)c2cc1OC,62

# System: SNB-19
# Assay: Growth inhibition of human SNB-19 cells at 10 uM incubated for 48 hrs by sulforhodamine B assay relative to control
# Format: functional
# Details: read-out: GI
# Outline: as §1
row,Compound,inhibition of growth at 10 µM [%]
1,COc1cc2nc(-c3ccc(Cl)cc3)cc(OCCCN3CCCC3)c2cc1OC,62

# System: EKVX
# Assay: Growth inhibition of human EKVX cells at 10 uM incubated for 48 hrs by sulforhodamine B assay relative to control
# Format: functional
# Details: read-out: GI
# Outline: (§3)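 NCI-60 single-dose screen. Cells were grown in RPMI 1640 with 5% FBS and 2 mM L-glutamine and plated 24 h before drug addition. Compound was added at one concentration in DMSO-derived medium and incubated for 48 h at 37 °C in 5% CO2. Read-out was SRB protein stain at 515 nm. Result is percent growth versus the no-drug control and the time-zero cell count; values below 0 indicate lethality.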
row,Compound,inhibition of growth at 10 µM [%]
1,COc1cc2nc(-c3ccc(Cl)cc3)cc(OCCCN3CCCC3)c2cc1OC,62

# System: SR
# Assay: Growth inhibition of human SR cells at 10 uM incubated for 48 hrs by sulforhodamine B assay relative to control
# Format: functional
# Details: read-out: GI
# Outline: as §1
row,Compound,inhibition of growth at 10 µM [%]
1,COc1cc2nc(-c3ccc(Cl)cc3)cc(OCCCN3CCCC3)c2cc1OC,62

# System: SK-MEL-5
# Assay: Growth inhibition of human SK-MEL-5 cells at 10 uM incubated for 48 hrs by sulforhodamine B assay relative to control
# Format: functional
# Details: read-out: GI
# Outline: as §1
row,Compound,inhibition of growth at 10 µM [%]
1,COc1cc2nc(-c3ccc(Cl)cc3)cc(OCCCN3CCCC3)c2cc1OC,62

# System: MDA-MB-435
# Assay: Growth inhibition of human MDA-MB-435 cells at 10 uM incubated for 48 hrs by sulforhodamine B assay relative to control
# Format: functional
# Details: read-out: GI
# Outline: as §3
row,Compound,inhibition of growth at 10 µM [%]
1,COc1cc2nc(-c3ccc(Cl)cc3)cc(OCCCN3CCCC3)c2cc1OC,62

# System: HL-60(TB)
# Assay: Growth inhibition of human HL-60(TB) cells at 10 uM incubated for 48 hrs by sulforhodamine B assay relative to control
# Format: functional
# Details: read-out: GI
# Outline: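 NCI-60 one-dose screen: same culture, 48 h drug exposure and SRB read-out. Reported as percent growth relative to no-drug control and to time-zero cell number; 0–100 means growth inhibition, below 0 means lethality.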
row,Compound,inhibition of growth at 10 µM [%]
1,COc1cc2nc(-c3ccc(Cl)cc3)cc(OCCCN3CCCC3)c2cc1OC,62

# System: OVCAR-5
# Assay: Growth inhibition of human OVCAR-5 cells at 10 uM incubated for 48 hrs by sulforhodamine B assay relative to control
# Format: functional
# Details: read-out: GI
# Outline: as §1
row,Compound,inhibition of growth at 10 µM [%]
1,COc1cc2nc(-c3ccc(Cl)cc3)cc(OCCCN3CCCC3)c2cc1OC,62

# System: SNB-75
# Assay: Growth inhibition of human SNB-75 cells at 10 uM incubated for 48 hrs by sulforhodamine B assay relative to control
# Format: functional
# Details: read-out: GI
# Outline: as §1
row,Compound,inhibition of growth at 10 µM [%]
1,COc1cc2nc(-c3ccc(Cl)cc3)cc(OCCCN3CCCC3)c2cc1OC,62

# System: HOP-62
# Assay: Growth inhibition of human HOP-62 cells at 10 uM incubated for 48 hrs by sulforhodamine B assay relative to control
# Format: functional
# Details: read-out: GI
# Outline: as §3
row,Compound,inhibition of growth at 10 µM [%]
1,COc1cc2nc(-c3ccc(Cl)cc3)cc(OCCCN3CCCC3)c2cc1OC,62

# System: SF-539
# Assay: Growth inhibition of human SF-539 cells at 10 uM incubated for 48 hrs by sulforhodamine B assay relative to control
# Format: functional
# Details: read-out: GI
# Outline: as §1
row,Compound,inhibition of growth at 10 µM [%]
1,COc1cc2nc(-c3ccc(Cl)cc3)cc(OCCCN3CCCC3)c2cc1OC,62

# System: NCI-H23
# Assay: Growth inhibition of human NCI-H23 cells at 10 uM incubated for 48 hrs by sulforhodamine B assay relative to control
# Format: functional
# Details: read-out: GI
# Outline: as §1
row,Compound,inhibition of growth at 10 µM [%]
1,COc1cc2nc(-c3ccc(Cl)cc3)cc(OCCCN3CCCC3)c2cc1OC,62

# System: SW-620
# Assay: Growth inhibition of human SW-620 cells at 10 uM incubated for 48 hrs by sulforhodamine B assay relative to control
# Format: functional
# Details: read-out: GI
# Outline: as §2
row,Compound,inhibition of growth at 10 µM [%]
1,COc1cc2nc(-c3ccc(Cl)cc3)cc(OCCCN3CCCC3)c2cc1OC,62

# System: BT-549
# Assay: Growth inhibition of human BT-549 cells at 10 uM incubated for 48 hrs by sulforhodamine B assay relative to control
# Format: functional
# Details: read-out: GI
# Outline: as §3
row,Compound,inhibition of growth at 10 µM [%]
1,COc1cc2nc(-c3ccc(Cl)cc3)cc(OCCCN3CCCC3)c2cc1OC,62

# System: SF-268
# Assay: Growth inhibition of human SF-268 cells at 10 uM incubated for 48 hrs by sulforhodamine B assay relative to control
# Format: functional
# Details: read-out: GI
# Outline: as §1
row,Compound,inhibition of growth at 10 µM [%]
1,COc1cc2nc(-c3ccc(Cl)cc3)cc(OCCCN3CCCC3)c2cc1OC,62

# System: HOP-92
# Assay: Growth inhibition of human HOP-92 cells at 10 uM incubated for 48 hrs by sulforhodamine B assay relative to control
# Format: functional
# Details: read-out: GI
# Outline: as §3
row,Compound,inhibition of growth at 10 µM [%]
1,COc1cc2nc(-c3ccc(Cl)cc3)cc(OCCCN3CCCC3)c2cc1OC,62

# System: UACC-257
# Assay: Growth inhibition of human UACC-257 cells at 10 uM incubated for 48 hrs by sulforhodamine B assay relative to control
# Format: functional
# Details: read-out: GI
# Outline: as §2
row,Compound,inhibition of growth at 10 µM [%]
1,COc1cc2nc(-c3ccc(Cl)cc3)cc(OCCCN3CCCC3)c2cc1OC,62

# System: SK-MEL-2
# Assay: Growth inhibition of human SK-MEL-2 cells at 10 uM incubated for 48 hrs by sulforhodamine B assay relative to control
# Format: functional
# Details: read-out: GI
# Outline: as §1
row,Compound,inhibition of growth at 10 µM [%]
1,COc1cc2nc(-c3ccc(Cl)cc3)cc(OCCCN3CCCC3)c2cc1OC,62

# System: LOX IMVI
# Assay: Growth inhibition of human LOX IMVI cells at 10 uM incubated for 48 hrs by sulforhodamine B assay relative to control
# Format: functional
# Details: read-out: GI
# Outline: as §3
row,Compound,inhibition of growth at 10 µM [%]
1,COc1cc2nc(-c3ccc(Cl)cc3)cc(OCCCN3CCCC3)c2cc1OC,62

# System: T47D
# Assay: Growth inhibition of human T47D cells at 10 uM incubated for 48 hrs by sulforhodamine B assay relative to control
# Format: functional
# Details: read-out: GI
# Outline: as §2
row,Compound,inhibition of growth at 10 µM [%]
1,COc1cc2nc(-c3ccc(Cl)cc3)cc(OCCCN3CCCC3)c2cc1OC,62

# System: NCI/ADR-RES
# Assay: Growth inhibition of human NCI/ADR-RES cells at 10 uM incubated for 48 hrs by sulforhodamine B assay relative to control
# Format: functional
# Details: read-out: GI
# Outline: as §1
row,Compound,inhibition of growth at 10 µM [%]
1,COc1cc2nc(-c3ccc(Cl)cc3)cc(OCCCN3CCCC3)c2cc1OC,62

# System: MDA-MB-468
# Assay: Growth inhibition of human MDA-MB-468 cells at 10 uM incubated for 48 hrs by sulforhodamine B assay relative to control
# Format: functional
# Details: read-out: GI
# Outline: as §3
row,Compound,inhibition of growth at 10 µM [%]
1,COc1cc2nc(-c3ccc(Cl)cc3)cc(OCCCN3CCCC3)c2cc1OC,62

# System: NCI-H460
# Assay: Growth inhibition of human NCI-H460 cells at 10 uM incubated for 48 hrs by sulforhodamine B assay relative to control
# Format: functional
# Details: read-out: GI
# Outline: as §1
row,Compound,inhibition of growth at 10 µM [%]
1,COc1cc2nc(-c3ccc(Cl)cc3)cc(OCCCN3CCCC3)c2cc1OC,62

# System: UACC-62
# Assay: Growth inhibition of human UACC-62 cells at 10 uM incubated for 48 hrs by sulforhodamine B assay relative to control
# Format: functional
# Details: read-out: GI
# Outline: as §2
row,Compound,inhibition of growth at 10 µM [%]
1,COc1cc2nc(-c3ccc(Cl)cc3)cc(OCCCN3CCCC3)c2cc1OC,62

# System: KM12
# Assay: Growth inhibition of human KM12 cells at 10 uM incubated for 48 hrs by sulforhodamine B assay relative to control
# Format: functional
# Details: read-out: GI
# Outline: as §3
row,Compound,inhibition of growth at 10 µM [%]
1,COc1cc2nc(-c3ccc(Cl)cc3)cc(OCCCN3CCCC3)c2cc1OC,62

# System: PC-3
# Assay: Growth inhibition of human PC-3 cells at 10 uM incubated for 48 hrs by sulforhodamine B assay relative to control
# Format: functional
# Details: read-out: GI
# Outline: as §1
row,Compound,inhibition of growth at 10 µM [%]
1,COc1cc2nc(-c3ccc(Cl)cc3)cc(OCCCN3CCCC3)c2cc1OC,62

# System: OVCAR-3
# Assay: Growth inhibition of human OVCAR-3 cells at 10 uM incubated for 48 hrs by sulforhodamine B assay relative to control
# Format: functional
# Details: read-out: GI
# Outline: as §1
row,Compound,inhibition of growth at 10 µM [%]
1,COc1cc2nc(-c3ccc(Cl)cc3)cc(OCCCN3CCCC3)c2cc1OC,62

# System: K562
# Assay: Growth inhibition of human K562 cells at 10 uM incubated for 48 hrs by sulforhodamine B assay relative to control
# Format: functional
# Details: read-out: GI
# Outline: as §3
row,Compound,inhibition of growth at 10 µM [%]
1,COc1cc2nc(-c3ccc(Cl)cc3)cc(OCCCN3CCCC3)c2cc1OC,62

# System: SN12C
# Assay: Growth inhibition of human SN12C cells at 10 uM incubated for 48 hrs by sulforhodamine B assay relative to control
# Format: functional
# Details: read-out: GI
# Outline: as §1
row,Compound,inhibition of growth at 10 µM [%]
1,COc1cc2nc(-c3ccc(Cl)cc3)cc(OCCCN3CCCC3)c2cc1OC,62

# System: Hs-578T
# Assay: Growth inhibition of human HS-578T cells at 10 uM incubated for 48 hrs by sulforhodamine B assay relative to control
# Format: functional
# Details: read-out: GI
# Outline: as §3
row,Compound,inhibition of growth at 10 µM [%]
1,COc1cc2nc(-c3ccc(Cl)cc3)cc(OCCCN3CCCC3)c2cc1OC,62

# System: OVCAR-8
# Assay: Growth inhibition of human OVCAR-8 cells at 10 uM incubated for 48 hrs by sulforhodamine B assay relative to control
# Format: functional
# Details: read-out: GI
# Outline: as §1
row,Compound,inhibition of growth at 10 µM [%]
1,COc1cc2nc(-c3ccc(Cl)cc3)cc(OCCCN3CCCC3)c2cc1OC,62
